Assay results as given in publication PMC2831464 (Clinical cancer research : an official journal of the …, 2010).
“And” between values parts separate entries of the source, which are not always exact repeats. Identical values can stand only once. “Also recorded” adds a separate entry of the source.

Key:
[1] = Plasma pharmacokinetics of AR-67 lactone and carboxylate; assay type: in vivo, human; conditions: for Cmax, total: observed at 45 min of 1-hr infusion
How it was run: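 Test compound was given as a 1-h IV infusion daily × 5. Heparinized blood was drawn on days 1 and 4 of cycle 1: pre-dose, 5, 45 and 65 min, and 1.5, 2, 4, 6, 8 and 24 h after infusion start. Plasma lactone and carboxylate were quantified by validated HPLC-fluorescence. Parameters were noncompartmental. Cmax was the observed 45-min value. Half-life required ≥3 elimination-phase points.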

[2] = tested on: refractory solid malignancies; assay: Tumor response per RECIST v1.0; assay type: in vivo, human
[3] = day 1 cycle 1, 1.2 mg/m^2 (n=2), mean
[4] = day 1 cycle 1, 1.67 mg/m^2 (n=3), mean
[5] = day 1 cycle 1, 2.34 mg/m^2 (n=3), mean
[6] = day 1 cycle 1, 3.23 mg/m^2 (n=3), mean
[7] = day 1 cycle 1, 4.5 mg/m^2 (n=1)
[8] = day 1 cycle 1, 6.3 mg/m^2 (n=1)
[9] = day 1 cycle 1, 7.5 mg/m^2 (n=7), mean
[10] = day 1 cycle 1, 8.9 mg/m^2 (n=4), mean
[11] = day 1 cycle 1, 12.4 mg/m^2 (n=2), mean
[12] = day 4 cycle 1, 1.2 mg/m^2 (n=1)
[13] = day 4 cycle 1, 1.67 mg/m^2 (n=3), mean
[14] = day 4 cycle 1, 2.34 mg/m^2 (n=3), mean
[15] = day 4 cycle 1, 3.23 mg/m^2 (n=3), mean
[16] = day 4 cycle 1, 4.5 mg/m^2 (n=1)
[17] = day 4 cycle 1, 6.3 mg/m^2 (n=1)
[18] = day 4 cycle 1, 7.5 mg/m^2 (n=7), mean
[19] = day 4 cycle 1, 8.9 mg/m^2 (n=4), mean
[20] = day 4 cycle 1, 12.4 mg/m^2 (n=2), mean

CC[C@@]1(O)C(=O)OCc2c1cc1n(c2=O)Cc2c-1nc1ccc(O)cc1c2[Si](C)(C)C(C)(C)C [AR-67, 7-t-butyldimethylsilyl-10-hydroxycamptothecin]
clearance with increasing dosage ([1]; 1.2–12.4 mg/m^2/day): clearance was constant
decrease in AUC between days 1 and 4 ([1]; all patients, dexamethasone co-treatment): ~ 20%
drug accumulation on day 4 ([1]; daily × 5 dosing, cycle 1): No drug accumulation was observed; also recorded: no evidence of accumulation
Clearancetotal [1, 3]: 13.8 L/hr/m^2
Lactone AUC(0−∞) [1, 3]: 81 ng·h/mL
Total AUC(0−∞) [1, 3]: 88 ng·h/mL
Vss, total [1, 3]: 7.4 L/m^2
Cmax, total [1, 3]: 77.6 ng/mL
Clearancetotal [1, 4]: 13.2 L/hr/m^2
Lactone AUC(0−∞) [1, 4]: 117 ng·h/mL
Total AUC(0−∞) [1, 4]: 128 ng·h/mL
Vss, total [1, 4]: 13.1 L/m^2
Cmax, total [1, 4]: 96.9 ng/mL
Clearancetotal [1, 5]: 14.1 L/hr/m^2
Lactone AUC(0−∞) [1, 5]: 186 ng·h/mL
Total AUC(0−∞) [1, 5]: 201 ng·h/mL
Vss, total [1, 5]: 13.5 L/m^2
Cmax, total [1, 5]: 158.9 ng/mL
Clearancetotal [1, 6]: 11.6 L/hr/m^2
Lactone AUC(0−∞) [1, 6]: 269 ng·h/mL
Total AUC(0−∞) [1, 6]: 290 ng·h/mL
Vss, total [1, 6]: 9.6 L/m^2
Cmax, total [1, 6]: 221.9 ng/mL
Clearancetotal [1, 7]: 21 L/hr/m^2
Lactone AUC(0−∞) [1, 7]: 179 ng·h/mL
Total AUC(0−∞) [1, 7]: 214 ng·h/mL
Vss, total [1, 7]: 32.7 L/m^2
Cmax, total [1, 7]: 117.8 ng/mL
Clearancetotal [1, 8]: 12.9 L/hr/m^2
Lactone AUC(0−∞) [1, 8]: 334 ng·h/mL
Total AUC(0−∞) [1, 8]: 490 ng·h/mL
Vss, total [1, 8]: 51.6 L/m^2
Cmax, total [1, 8]: 168.5 ng/mL
Clearancetotal [1, 9]: 13.1 L/hr/m^2
Lactone AUC(0−∞) [1, 9]: 498 ng·h/mL
T(1/2)total [1, 9]: 1.4 h
Total AUC(0−∞) [1, 9]: 581 ng·h/mL
Vss, total [1, 9]: 18.7 L/m^2
Cmax, total [1, 9]: 349.7 ng/mL
Clearancetotal [1, 10]: 18.9 L/hr/m^2
Lactone AUC(0−∞) [1, 10]: 471 ng·h/mL
T(1/2)total [1, 10]: 1.6 h
Total AUC(0−∞) [1, 10]: 502 ng·h/mL
Vss, total [1, 10]: 30.1 L/m^2
Cmax, total [1, 10]: 290.6 ng/mL
Clearancetotal [1, 11]: 15.8 L/hr/m^2
Lactone AUC(0−∞) [1, 11]: 686 ng·h/mL
T(1/2)total [1, 11]: 1.1 h
Total AUC(0−∞) [1, 11]: 786 ng·h/mL
Vss, total [1, 11]: 18.1 L/m^2
Cmax, total [1, 11]: 464.7 ng/mL
Clearancetotal ([1]; day 1 cycle 1, All dosage levels (N=26), mean): 14.5 ±4.1 L/hr/m^2 and 14.5 L/hr/m^2
T(1/2)total ([1]; day 1 cycle 1, All dosage levels, mean): 1.4 h
Clearancetotal [1, 12]: 23.6 L/hr/m^2
Lactone AUC(0−∞) [1, 12]: 49 ng·h/mL
Total AUC(0−∞) [1, 12]: 51 ng·h/mL
Vss, total [1, 12]: 15.6 L/m^2
Cmax, total [1, 12]: 51.6 ng/mL
Clearancetotal [1, 13]: 16.7 L/hr/m^2
Lactone AUC(0−∞) [1, 13]: 109 ng·h/mL
Total AUC(0−∞) [1, 13]: 115 ng·h/mL
Vss, total [1, 13]: 16.3 L/m^2
Cmax, total [1, 13]: 74.6 ng/mL
Clearancetotal [1, 14]: 15.3 L/hr/m^2
Lactone AUC(0−∞) [1, 14]: 137 ng·h/mL
Total AUC(0−∞) [1, 14]: 154 ng·h/mL
Vss, total [1, 14]: 7.9 L/m^2
Cmax, total [1, 14]: 137.8 ng/mL
Clearancetotal [1, 15]: 13.3 L/hr/m^2
Lactone AUC(0−∞) [1, 15]: 236 ng·h/mL
Total AUC(0−∞) [1, 15]: 255 ng·h/mL
Vss, total [1, 15]: 10.6 L/m^2
Cmax, total [1, 15]: 195 ng/mL
Clearancetotal [1, 16]: 24.2 L/hr/m^2
Lactone AUC(0−∞) [1, 16]: 149 ng·h/mL
Total AUC(0−∞) [1, 16]: 186 ng·h/mL
Vss, total [1, 16]: 45.3 L/m^2
Cmax, total [1, 16]: 82.5 ng/mL
Clearancetotal [1, 17]: 14.7 L/hr/m^2
Lactone AUC(0−∞) [1, 17]: 327 ng·h/mL
Total AUC(0−∞) [1, 17]: 429 ng·h/mL
Vss, total [1, 17]: 35.3 L/m^2
Cmax, total [1, 17]: 166.4 ng/mL
Clearancetotal [1, 18]: 16.8 L/hr/m^2
Lactone AUC(0−∞) [1, 18]: 411 ng·h/mL
T(1/2)total [1, 18]: 1.8 h
Total AUC(0−∞) [1, 18]: 478 ng·h/mL
Vss, total [1, 18]: 25.6 L/m^2
Cmax, total [1, 18]: 308.6 ng/mL
Clearancetotal [1, 19]: 18.6 L/hr/m^2
Lactone AUC(0−∞) [1, 19]: 397 ng·h/mL
T(1/2)total [1, 19]: 1.4 h
Total AUC(0−∞) [1, 19]: 507 ng·h/mL
Vss, total [1, 19]: 27.5 L/m^2
Cmax, total [1, 19]: 276.7 ng/mL
Clearancetotal [1, 20]: 19.8 L/hr/m^2
Lactone AUC(0−∞) [1, 20]: 551 ng·h/mL
T(1/2)total [1, 20]: 1.7 h
Total AUC(0−∞) [1, 20]: 663 ng·h/mL
Vss, total [1, 20]: 28.9 L/m^2
Cmax, total [1, 20]: 358.5 ng/mL
Clearancetotal ([1]; day 4 cycle 1, All dosage levels (N=25), mean): 17.4 ±5.2 L/hr/m^2 and 17.4 L/hr/m^2
T(1/2)total ([1]; day 4 cycle 1, All dosage levels, mean): 1.6 h
lactone form as share of the total AR-67 AUC (lactone + carboxylate) ([1]; human plasma, mean (±SD)): 87.5% and ~ 87.5%
increase of mean clearance of total AR-67 from day 1 to day 4 ([1]; p=0.0031, Wilcoxon signed rank): 20%
elimination half-life ([1]; patients, iv): ~ 1.4 hr
elimination profile ([1]; plasma, MTD cohort): bi-exponential profile
share of the total concentration in the lactone form ([1]; plasma, at each time point, all patients): Greater than 80%
subjects with stable disease ([2]; 22 subjects evaluable): Four
duration of prolonged partial response ([2]; one patient): > 16 months
response per RECIST v1.0 ([2]; one subject, squamous cell carcinoma of the lung (NSCLC), dosage level 5.5, ten cycles): prolonged partial response
time after end of cycle 10 with partial response maintained ([2]; recurrent NSCLC patient, 10 cycles, as of this writing): ≥ 7 months
